Measurements reported in ChEMBL document CHEMBL4680319, “Synthesis and evaluation of tiaprofenic acid-derived UCHL5 deubiquitinase inhibitors” (Bioorg Med Chem, 2021).
The source made the active and inactive calls. No cut-off for these calls is given here.

Tests used:
[1] = molecular target: T1, Ubiquitin carboxyl-terminal hydrolase isozyme L5 (Homo sapiens, UniProt Q9Y5K5); experiment: (§1) Inhibition of N-terminal His6-tagged recombinant human UCHL5 expressed in Escherichia coli BL21 (DE3) codon cells assessed as reduction in cleavage of Ubiquitin-Rhodamine110-glycine to Ubiquitin and Rhodamine110-glycine using Ub-Rho 110 as substrate incubated for 30 mins by fluorescence based assay
T1 sequence (Q9Y5K5 whole entry): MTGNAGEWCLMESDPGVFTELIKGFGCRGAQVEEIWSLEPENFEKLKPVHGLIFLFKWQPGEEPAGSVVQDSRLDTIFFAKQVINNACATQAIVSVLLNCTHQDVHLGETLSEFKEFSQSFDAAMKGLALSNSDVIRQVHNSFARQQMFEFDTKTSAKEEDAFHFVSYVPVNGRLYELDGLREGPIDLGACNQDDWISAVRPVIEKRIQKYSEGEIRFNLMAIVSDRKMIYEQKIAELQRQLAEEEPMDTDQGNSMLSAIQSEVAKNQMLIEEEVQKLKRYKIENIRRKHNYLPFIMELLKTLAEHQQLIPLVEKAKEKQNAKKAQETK
Outline: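 His-tagged human UCHL5 from pET151 in E. coli BL21(DE3) codon+ RIL, Ni-NTA purified; 0.464 nM enzyme, 1 μM Ub-Rho in 50 mM Tris-HCl pH 7.5, 150 mM NaCl, 0.1 mg/ml ovalbumin, 0.5 mM EDTA, 2.5 mM DTT; started by enzyme addition.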

[2] = molecular target: T2, Ubiquitin carboxyl-terminal hydrolase isozyme L5 (Homo sapiens) (UniProt Q9Y5K5); experiment: Potency index, ratio of (R)-tiaprofenic acid IC50 to test compound IC50 for inhibition of N-terminal His6-tagged recombinant human UCHL5 expressed in Escherichia coli BL21 (DE3) codon cells incubated for 30 mins by fluorescence based assay
T2 sequence (whole entry): T1 sequence (Q9Y5K5 whole entry)

Homo sapiens = species on record: Homo sapiens; experiment: as §1, with “[…] N-terminal GST/His6-tagged RPN13” for “expressed”, “substrate at 100 uM” for “substrate”, “assay relative to control” for “assay”
Outline: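 UCHL5 (0.464 nM, His-tagged, Ni-NTA purified from E. coli) combined with separately expressed Rpn13 (915 nM); each derivative tested at 100 μM. Buffer 50 mM Tris-HCl pH 7.5, 150 mM NaCl, 0.1 mg/ml ovalbumin, 0.5 mM EDTA, 2.5 mM DTT. Reaction started with UCHL5; Ub-Rho 1 μM; fluorescence ex 485/em 535 nm read over 30 min at RT. n = 2 independent experiments.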

[3] = molecular target: T2, Ubiquitin carboxyl-terminal hydrolase isozyme L5 (Homo sapiens); experiment: Inhibition of UCHL5 in human MDA-MB-231 cells assessed as reduction in enzyme-Ub-VS conjugation at 25 to 50 uM preincubated for 30 mins followed by incubation with Ub-VS for 11 mins in presence of Ub-VS by Western blot analysis; type: cell-based; conditions: dose 25-50 µM, time 41.0 min
Outline: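 Lysate (20 μg protein) preincubated with inhibitor 30 min at RT in same buffer without detergent, then Ub-VS 1 μM for 11 min at RT; SDS quench, 12% SDS-PAGE, anti-UCHL5 and β-actin blot; 2 independent experiments.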

[4] = molecular target: T3, Ubiquitin carboxyl-terminal hydrolase isozyme L1 (Homo sapiens, UniProt P09936); experiment: as §1, with “of” for “of N-terminal His6-tagged”, “N-terminal MET and His6-tagged UCHL1 (Gln2 to Ala223 residues)” for “UCHL5”, “coli” for “coli BL21 (DE3) codon cells”
T3 sequence (P09936 whole entry): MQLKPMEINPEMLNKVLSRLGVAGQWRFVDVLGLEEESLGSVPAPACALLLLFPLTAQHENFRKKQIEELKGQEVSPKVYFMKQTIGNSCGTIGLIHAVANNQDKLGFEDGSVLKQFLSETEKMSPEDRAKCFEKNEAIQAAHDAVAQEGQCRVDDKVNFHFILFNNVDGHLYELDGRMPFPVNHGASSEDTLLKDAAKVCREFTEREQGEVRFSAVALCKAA
Outline: (§2)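 Commercial enzymes at UCHL1 1.2 nM or UCHL3 32 pM, with 1 μM Ub-Rho in 50 mM Tris-HCl pH 7.5, 150 mM NaCl, 0.1 mg/ml ovalbumin, 0.5 mM EDTA, 2.5 mM DTT.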

[5] = molecular target: Ubiquitin carboxyl-terminal hydrolase isozyme L1 (Homo sapiens) (UniProt P09936); experiment: as above; outline: as §2
[6] = molecular target: T4, Ubiquitin carboxyl-terminal hydrolase isozyme L3 (Homo sapiens, UniProt P15374); experiment: (§3) Inhibition of recombinant human UCHL3 assessed as reduction in cleavage of Ubiquitin-Rhodamine110-glycine to Ubiquitin and Rhodamine110-glycine using Ub-Rho 110 as substrate incubated for 30 mins by fluorescence based assay; outline: as §2
T4 sequence (P15374 whole entry): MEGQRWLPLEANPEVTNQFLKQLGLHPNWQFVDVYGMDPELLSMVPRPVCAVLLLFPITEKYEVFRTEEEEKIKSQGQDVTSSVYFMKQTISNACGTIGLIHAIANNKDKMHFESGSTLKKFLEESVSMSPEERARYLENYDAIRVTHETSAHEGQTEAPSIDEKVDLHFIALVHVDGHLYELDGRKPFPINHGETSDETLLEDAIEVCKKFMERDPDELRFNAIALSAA

[7] = molecular target: T5, Ubiquitin carboxyl-terminal hydrolase isozyme L3 (Homo sapiens) (UniProt P15374); experiment: as §3; outline: as §2
T5 sequence (whole entry): T4 sequence (P15374 whole entry)

Compound	IC50 [1]	other results
Nc1ccc(-c2cn(Cc3cc(C(=O)O)cc(-c4ccc(C(=O)O)cc4)c3)nn2)cc1	284 µM	–
CC(C(=O)O)c1ccc(C(=O)c2ccccc2)s1 (stereo not given) [TIAPROFENIC ACID]	2950 µM	–
O=C(O)c1cc(Cn2cc(-c3ccc(NC(=O)c4ccccc4)cc3)nn2)cc(-c2ccccc2C(=O)O)c1	215 µM	–
CC(=O)Nc1ccc(-c2cn(Cc3cc(C(=O)O)cc(-c4ccccc4C(=O)O)c3)nn2)cc1	80.9 µM	–
CC(=O)Nc1cccc(-c2cn(Cc3cc(C(=O)O)cc(-c4ccccc4C(=O)O)c3)nn2)c1	96.2 µM	–
NS(=O)(=O)Nc1ccc(-c2cn(Cc3cc(C(=O)O)cc(-c4ccccc4C(=O)O)c3)nn2)cc1	84.5 µM	–
CC(C(=O)O)c1ccc(C(=O)c2cccc(-c3occc3C(=O)O)c2)s1 (stereo not given)	75.7 µM	–
Nc1cccc(-c2cn(Cc3cc(C(=O)O)cc(-c4ccccc4C(=O)O)c3)nn2)c1	72.6 µM	–
Nc1ccc(-c2cn(Cc3cccc(-c4ccccc4C(=O)O)c3)nn2)cc1	116 µM	–
CC(C(=O)O)c1ccc(C(=O)c2cccc(-c3ccccc3C(=O)O)c2)s1 (stereo not given)	89.1 µM	Ratio IC50 [2]: 33
Nc1ccc(-c2cn(Cc3cc(C(=O)O)cc(-c4cccc(C(=O)O)c4)c3)nn2)cc1	32.9 µM	inhibition (Homo sapiens): 70%; inhibition [3]: Active; IC50 [4]: 92 µM; inhibition [5]: Dose-dependent effect; IC50 [6]: 74 µM; inhibition [7]: Dose-dependent effect
O=C(O)c1cc(Cn2cc(-c3cccnc3)nn2)cc(-c2ccccc2C(=O)O)c1	252 µM	–
Nc1ccc(-c2cn(Cc3cc(C(=O)O)cc(-c4ccccc4C(=O)O)c3)nn2)cc1	80.5 µM	–
